Where two headings read alike, the source gives them in different places.
Columns and labels:
CYP3A4 [1] = settings: for CYP3A4 induction potential / impact on systemic exposure of midazolam and 1‐hydroxymidazolam: in vivo
clinical [2] = settings: human, in vivo, n = 6, mean; for AUC: AUC0–tau; for Cmax: C max
[3] = Safety: adverse events and laboratory findings in healthy volunteers; assay type: in vivo, human
Outline: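 Healthy volunteers receiving at least one dose of study drug formed the safety population. End points were incidence and severity of AEs, and baseline changes in vital signs, clinical laboratory tests and 12-lead ECG. DDI stage: one cohort of nine, test compound given fasted with co-administered midazolam. Other stages: single oral 150–1800 mg; 300 or 900 mg b.i.d.; 600 mg fasted then after high-fat meal.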

[4] = cited from earlier work
[5] = for DN AUC0–last / CL/F: SAD, fasted, n = 6, mean
clinical [6] = settings: human, in vivo, 600 mg, fasted period, n = 8, mean
[7] = 600 mg, high‐fat vs fasted
clinical [8] = settings: human, in vivo, po
[9] = for C min: steady‐state (day 7), n = 6, mean
CYP3A4 [10] = assay: In vitro CYP3A4 induction assays and preliminary PBPK modeling; assay type: in vitro ADME; settings: unpublished data
IL‐18 = assay: Ex vivo LPS/ATP stimulation of whole blood from participants: IL‐18 production; assay type: cell-based, human
human whole blood = settings: cited from earlier work
IL‐1β = assay: Ex vivo LPS/ATP stimulation of whole blood from participants: IL‐1β production; assay type: cell-based, human; settings: for maximum mean inhibition of IL‐1β production: relative to baseline
Outline: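 Whole blood from participants was drawn predose and at postdose timepoints. MAD dosing was oral 300 or 900 mg b.i.d. on days 1–6 plus one morning dose on day 7, fasted. Blood was stimulated ex vivo with an LPS plus ATP cocktail. Secreted IL-1β was the mean of two technical replicates. Inhibition = [1−(postdose/predose stimulated level)]×100%. IC90 came from a sigmoid Emax fit against time-matched plasma drug levels (HPLC-MS/MS).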

Urinary PK = assay type: in vivo, human; settings: multiple b.i.d. dosing (MAD)
[11] = cynomolgus monkey, 4‐week study; cited from earlier work
[12] = 1‐hydroxymidazolam, day 10 vs day 1
[13] = midazolam 5 mg alone (reference, day 1), analyte 1‐hydroxymidazolam, n 9
[14] = 300 mg, MAD 300 mg b.i.d., first dose (day 1)
[15] = 300 mg, MAD 300 mg b.i.d., steady‐state (day 7)
[16] = 900 mg, MAD 900 mg b.i.d., first dose (day 1)
[17] = 900 mg, MAD 900 mg b.i.d., steady‐state (day 7)
[18] = single 150‐mg, 450‐mg and 900‐mg doses
[19] = single doses of 600 mg, both fasted and high‐fat periods

## OCc1ncc2n1-c1ccc(Cl)cc1C(c1ccccc1F)=NC2 [1‐hydroxymidazolam]
CYP3A4 [1]; [12]
  AUC0–inf GMR: 90%
  AUC0–last GMR: 88%
  Cmax GMR: 92%
CYP3A4 [1]; [13]
  AUC0–inf, geometric LS mean: 0.0203 µg·h/mL
  AUC0–last, geometric LS mean: 0.0188 µg·h/mL
  C max, geometric LS mean: 9.25 ng/mL

## CN[C@@H]1COc2c(S(=O)(=O)NC(=O)Nc3c4c(cc5c3CCC5)CCC4)cnn2C1 [GDC‐2394, (S)‐N‐((1,2,3,5,6,7‐hexahydro‐s‐indacen‐4‐yl)carbamoyl)‐6‐(methylamino)‐6,7‐dihydro‐5H‐pyrazolo[5,1‐b][1,3]oxazine‐3‐sulfonamide]
Clinical [2]; [14]
  AUC: 82 µg·h/mL
  Cmax: 15300 ng/mL
Clinical [2]; [15]
  AUC: 92.2 µg·h/mL
  Cmax: 16400 ng/mL
Clinical [2]; [16]
  AUC: 301 µg·h/mL
  Cmax: 52700 ng/mL
Clinical [2]; [17]
  AUC: 327 µg·h/mL
  Cmax: 51000 ng/mL
CYP3A4 [1]; human
  CYP3A4 induction potential / impact on systemic exposure of midazolam and 1‐hydroxymidazolam: minimal CYP3A4 induction potential
CYP3A4 [1]
  CYP3A4 induction potential / impact on systemic exposure of midazolam and 1‐hydroxymidazolam: did not have an apparent impact
[3]; DDI stage, after completion of GDC‐2394 dosing
  participants with events consistent with hepatic injury: Three
[3]; DDI stage, both participants
  time to recovery from severe DILI: ≤ 3 months
[3]; DDI stage, n = 9
  total number of events considered related to study treatment: 14
[3]; MAD 900 mg b.i.d., one subject, day 14
  peak elevation of ALT: 1.67 × the upper limit of normal [ULN]
[3]; MAD, all GDC‐2394 (n = 12)
  Subjects with at least one AE leading to dose modification/interruption: 0
  Subjects with at least one AE leading to withdrawal from treatment: 0
  Subjects with at least one AE with fatal outcome: 0
  Subjects with at least one grade 3–5 AE (at greatest intensity): 0
  Subjects with at least one related AE: 4 (33.3%)
  Subjects with at least one related serious AE: 0
  Subjects with at least one serious AE: 0
  Total number of AEs: 18
  Total number of deaths: 0
  Total number of subjects with at least one AE: 8 (66.7%)
  Total number of subjects withdrawn from study due to an AE: 0
[3]; SAD, all GDC‐2394 (n = 24)
  Subjects with at least one AE leading to dose modification/interruption: 0
  Subjects with at least one AE leading to withdrawal from treatment: 0
  Subjects with at least one AE with fatal outcome: 0
  Subjects with at least one grade 3–5 AE (at greatest intensity): 0
  Subjects with at least one related AE: 6 (25.0%)
  Subjects with at least one related serious AE: 0
  Subjects with at least one serious AE: 0
  Total number of AEs: 22
  Total number of deaths: 0
  Total number of subjects with at least one AE: 14 (58.3%)
  Total number of subjects withdrawn from study due to an AE: 0
[4]
  blood:plasma ratio: 0.6
[5]; 150‐mg starting dose
  observed AUC relative to the preclinical prediction: approximately three‐fold
[5]; single oral 150 mg
  DN AUC0–last: 356 ng·h/mL/mg
[5]; single oral 450 mg
  CL/F: 3390 mL/h
  DN AUC0–last: 307 ng·h/mL/mg
[5]; single oral 900 mg
  CL/F: 3040 mL/h
  DN AUC0–last: 352 ng·h/mL/mg
[5]; single oral 1800 mg
  CL/F: 2590 mL/h
  DN AUC0–last: 410 ng·h/mL/mg
[5]; single oral doses 150–1800 mg
  increases in systemic exposure with dose (dose‐normalized Cmax and AUC0–last): approximately dose proportional
[5]; single oral doses across 150–1800 mg
  apparent clearance, range of mean values: 2590 to 3390 mL/h
Clinical [6]; C max, FE 600 mg single dose
  Cmax: 28000 ng/mL
Clinical [6]; T 1/2, FE 600 mg single dose
  half-life: 5.3 h
[7]
  decrease of AUC0–inf with a high‐fat meal: 14%
  decrease of AUC0–last with a high‐fat meal: 14%
  decrease of Cmax with a high‐fat meal: ~ 16%
Clinical [8]
  half-life: 4.1 to 8.6 h
Clinical [8]; 150 mg
  AUC(0-t): 53.5 µg·h/mL
  Cmax: 8110 ng/mL
  Tmax: 2.1 h
  Vd/F: 16.7 L
  half-life: 4.1 h
Clinical [8]; 450 mg
  AUC(0-inf): 138 µg·h/mL
  AUC(0-t): 138 µg·h/mL
  Cmax: 22900 ng/mL
  Tmax: 2 h
  Vd/F: 30.2 L
  half-life: 5.8 h
Clinical [8]; 900 mg
  AUC(0-inf): 317 µg·h/mL
  AUC(0-t): 317 µg·h/mL
  Cmax: 50400 ng/mL
  Tmax: 2 h
  Vd/F: 34.9 L
  half-life: 6.8 h
Clinical [8]; 1800 mg
  AUC(0-inf): 739 µg·h/mL
  AUC(0-t): 738 µg·h/mL
  Cmax: 101000 ng/mL
  Tmax: 4 h
  Vd/F: 32.1 L
  half-life: 8.6 h
[9]; MAD 300 mg b.i.d.
  C min: 1820 ng/mL
[9]; MAD 900 mg b.i.d.
  C min: 9080 ng/mL
[9]; MAD stage
  interindividual variability of PK parameters, %CVs: less than 50%
[9]; MAD, both cohorts, from trough concentrations
  likely achievement of steady‐state: ≤ 2 days
[9]; both MAD cohorts (300 and 900 mg b.i.d.), steady‐state vs day 1
  accumulation ratios for Cmax and AUC0–tau: ~ 1
CYP3A4 [10]
  CYP3A4 induction potential: mild‐to‐moderate
IL‐18; 900‐mg b.i.d.
  mean inhibition of IL‐18 production across most of the 7‐day dosing period: greater than 99%
IL‐18; Homo sapiens, read-out: estimated plasma IC90 for IL‐18 inhibition
  IC90: ~2.5 µM
IL‐18; all SAD cohorts
  inhibition of IL‐18 production (in words): Near‐complete or complete inhibition
IL‐18; [18]
  time for which IL‐18 inhibition was sustained: ~ 8 h
IL‐18; single 1800‐mg dose
  time for which IL‐18 inhibition was sustained: ~ 24 h
Human whole blood
  in vitro human whole blood IC90: 0.639 µg/mL
Human whole blood; read-out: in vitro human whole blood IC90
  IC90: 1.48 µM
IL‐1β; 300 mg b.i.d.
  mean inhibition of IL‐1β production sustained over the 7‐day dosing period: greater than 95%
IL‐1β; 900 mg b.i.d.
  mean inhibition of IL‐1β production sustained over the 7‐day dosing period: greater than 99%
IL‐1β; Homo sapiens, read-out: estimated plasma IC90 for IL‐1β inhibition
  IC90: ~2.5 µM
IL‐1β; single 150‐mg dose
  maximum mean inhibition of IL‐1β production: greater than 97%
IL‐1β; [18]
  time for which maximum mean IL‐1β inhibition was sustained: ~ 8 h
IL‐1β; single 450‐mg dose
  maximum mean inhibition of IL‐1β production: greater than 97%
IL‐1β; single 900‐mg dose
  maximum mean inhibition of IL‐1β production: greater than 99%
IL‐1β; single dose of 1800 mg
  mean inhibition of IL‐1β production: greater than or equal to 99%
  time for which mean IL‐1β inhibition was sustained: ~ 24 h
IL‐1β; [19]
  mean inhibition of IL‐1β production: greater than 99%
  time for which mean IL‐1β inhibition was sustained: 8 h
Urinary PK
  mean fraction of drug excreted in urine 0 to 12 h postdose on day 7, range: 12.3% to 14.8
[11]
  no‐observed‐adverse‐effect level (NOAEL): 600 mg/kg/day

From publication PMC10499406 (Clinical and Translational Science, 2023)
